Measurements: the array DNA melting data of Ke et al. (doi:10.1101/2024.01.08.574731)

How the values were obtained:
[1] = melting temperature; fluorescence melt of hairpins on a sequencing array, two-state fit, raised by 9.35 °C to match UV melts; settings: sodium 0.088 M
In short: (§1)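 Bootstrapped two-state fits yielded melting temperature and folding enthalpy for library hairpins. Cy3 fluorescence, with annealed Cy3 and quencher oligos, was imaged on a sequenced MiSeq flow cell in 50 mM Na-HEPES pH 8.0, 25 mM NaCl in 2.5 °C steps up to 60 °C, and normalised to pre-quench Cy3 and to control constructs. Four replicates were combined by inverse variance, and fitted temperatures were raised by 9.35 °C to match UV melts.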

[2] = folding enthalpy; higher = less favourable; fluorescence melt of hairpins on a sequencing array, two-state fit; settings: sodium 0.088 M
In short: as §1

| Sequence | Tm [1] [°C] | folding enthalpy [2] [kcal/mol] |
| --- | --- | --- |
| GCTGGTCGAAAGACAAGC (((.(((....))).))) | 56.2 | -41.4 |
| GCTGGTCGAAAGACGAGC (((.(((....))).))) | 54.5 | -54.3 |
| GCTGGTGGAAACGTCAGC ((((..(....)..)))) | 43.3 | -23.9 |
| GCTGTACGAAAGTAGAGC (((.(((....))).))) | 51.7 | -35.3 |
| GCTGTAGGAAACTACAGC (((((((....))))))) | 63.3 | -44.6 |
| GCTGTAGGAAACTACGGC ((.((((....)))).)) | 53.3 | -42.9 |
| GCTGTAGGAAACTATAGC (((.(((....))).))) | 43.7 | -28.3 |
| GCTGTCGAAAGACTCAGC ((((((....)))..))) | 40.5 | -18.7 |
| GCTGTGCGAAAGCAGTGC ((..(((....)))..)) | 46.6 | -15.8 |
| GCTGTGCGAAAGCGCGGC ((.(.((....)).).)) | 66.6 | -25.3 |
| GCTGTGCGAAAGCTCCGC ((.(.((....)).).)) | 40 | -14.5 |
| GCTGTGCGAAAGCTGAGC (((..((....))..))) | 49.1 | -16.6 |
| GCTGTGGCGAAAGCCAGC (((..(((....)))))) | 52.2 | -13.8 |
| GCTGTGGGAAACCACAAC (.(((((....))))).) | 39.2 | -15.8 |
| GCTGTTGGAAACAACAAC (.(((((....))))).) | 35.2 | -15.9 |
| GCTGTTGGAAACAATAGC (((.(((....))).))) | 47.9 | -31.9 |
| GCTGTTGGAAACAGTAGC (((..((....))..))) | 41.6 | -11.9 |
| GCTTAACGAAAGTTAGC (((.(((....)))))) | 44.9 | -21.7 |
| GCTTAACGAAAGTTCAGC (((.(((....))).))) | 44.4 | -31.6 |
| GCTTAAGCGAAAGCTAGC (((..(((....)))))) | 40.5 | -17.6 |
| GCTTAAGGAAACCTAAGC (((((.(....).))))) | 35.7 | -22.8 |
| GCTTACACGAAAGTGAGC (((..(((....)))))) | 38.8 | -16.9 |
| GCTTACCGAAAGGTAGC (((.(((....)))))) | 53 | -19.8 |

| Sequence | Tm [1] [°C] | folding enthalpy [2] [kcal/mol] |
| --- | --- | --- |
| GCTTACGAAAGTAAAGC ((((((....))).))) | 49.6 | -23.8 |
| GCTTACGAAAGTAGAAGC ((((((....)))..))) | 38.2 | -24.3 |
| GCTTACGAAAGTATAAGC ((((((....)))..))) | 38.3 | -28.6 |
| GCTTACGGAAACGTAGGC ((.((((....)))).)) | 50 | -27.2 |
| GCTTAGCGAAAGCAATGC ((.(.((....)).).)) | 31.9 | -11.7 |
| GCTTAGCGAAAGCACAGC (((..((....))..))) | 38.6 | -15.8 |
| GCTTAGCGAAAGCCAGGC ((.(.((....)).).)) | 34.5 | -12.6 |
| GCTTAGCGAAAGCGAAGC ((((.((....)).)))) | 60.8 | -22.4 |
| GCTTAGCGAAAGCGATGC ((.(.((....)).).)) | 59.5 | -18.6 |
| GCTTAGCGAAAGCGCAGC (((..((....))..))) | 46.9 | -17.6 |
| GCTTAGCGAAAGCTCAGC (((.(((....))).))) | 49.1 | -33.7 |
| GCTTAGCGAAAGCTGAGC (((.(((....))).))) | 57.6 | -45.6 |
| GCTTAGCGAAAGCTGCGC ((..(((....)))..)) | 54.9 | -19.3 |
| GCTTAGCGAAAGCTGGGC ((..(((....)))..)) | 51.8 | -20.1 |
| GCTTAGCGAAAGCTGTGC ((..(((....)))..)) | 39.7 | -16.4 |
| GCTTAGTCGAAAGACAGC (((..(((....)))))) | 40.3 | -17.2 |
| GCTTATCGAAAGATGAGC (((.(((....))).))) | 50.6 | -54.6 |
| GCTTATCGAAAGATTAGC (((.(((....))).))) | 44.8 | -35.9 |
| GCTTATGGAAACGTAAGC (((((.(....).))))) | 45.1 | -44 |
| GCTTCAGGAAACCGAAGC (((((.(....).))))) | 46.3 | -35.9 |
| GCTTCCCCGAAAGGGAGC (((..(((....)))))) | 46.6 | -19.2 |
| GCTTCCGAAAGGAAAGC ((((((....))).))) | 54.3 | -38.7 |
